Reference: ChEMBL document CHEMBL1221334, “A class of novel carboline intercalators: Their synthesis, in vitro anti-proliferation, in vivo anti-tumor action, and 3D QSAR analysis” (Bioorg Med Chem, 2010)
The source made the active and inactive calls. The rule behind the calls is not given here.

What was measured:
CCRF S-180 [1] = assay: Antitumor activity against mouse S180 cells transplanted in ICR mouse assessed as inhibition of tumor weight at 8.9 umol/kg, ip; type: functional; settings: CCRF S-180, ip
Procedure, shortened: (§1)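 S180 ascites cells, serially passaged weekly in mice, were implanted subcutaneously (1 × 10⁷ viable cells in NS) in the right axilla of male ICR mice aged 10–12 weeks. After 24 h, mice were randomized (10/group) and dosed ip daily with 8.9 µmol/kg in 0.2 ml NS for 7 days. Tumours were weighed 24 h after the last dose. Inhibition = [1 − Tw/Cw] × 100.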

HepG2 = assay: Cytotoxicity against human HepG2 cells […] by MTT assay; type: functional, cell-based
Procedure, shortened: (§2)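 Cells (1 × 10⁴/ml) in RPMI-1640 were cultured 24 h at 37 °C in 5% CO₂. Medium was then renewed with compound (final 0.1–200 µM) and cells grown a further 48 h. MTT was added for 4 h, residues dissolved in DMSO and absorbance read. I% = (C − T)/C. IC50 is given as mean ± SD, n = 6.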

HeLa = assay: Cytotoxicity against human HeLa cells […] by MTT assay; type: functional, cell-based; procedure, shortened: as §2
K562 = assay: Cytotoxicity against human K562 cells […] by MTT assay; type: functional, cell-based; procedure, shortened: as §2
Bel-7402 = assay: Cytotoxicity against human Bel7402 cells […] by MTT assay; type: functional, cell-based; procedure, shortened: as §2
B16 = assay: Cytotoxicity against mouse B16 cells […] by MTT assay; type: functional, cell-based
CCRF S-180 [2] = assay: Antitumor activity against mouse S180 cells transplanted in ICR mouse assessed as inhibition of tumor weight at 0.89 umol/kg, ip; type: functional; settings: CCRF S-180, ip
CCRF S-180 [3] = assay: Antitumor activity against mouse S180 cells transplanted in ICR mouse assessed as inhibition of tumor weight; type: functional, cell-based; procedure, shortened: as §1
CCRF S-180 [4] = assay: Antitumor activity against mouse S180 cells transplanted in ICR mouse assessed as inhibition of tumor weight at 89 umol/kg, ip; type: functional; settings: CCRF S-180, ip
Calf thymus DNA [5] = assay: Binding affinity to calf thymus DNA assessed as change in melting temperature; type: nucleic-acid assay; settings: Bos taurus
Procedure, shortened: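 Thermal denaturation used CT DNA (100 µM) with test compound (18 µM) in PBS, pH 7.4, at a compound/DNA ratio of 0.18. Temperature was raised at 1 °C/min while absorbance at 260 nm was monitored.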

Calf thymus DNA [6] = assay: Binding affinity to calf thymus DNA assessed as induction of hypochromatic effect by spectrophotometry; type: nucleic-acid assay; settings: Bos taurus
Procedure, shortened: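 UV absorption spectra (220–400 nm) were recorded in PBS for CT DNA (final 240 µM), alone and with test compound at final concentrations of 27, 54, 81 and 108 µM. Hypochromicity and wavelength shift were assessed.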

Calf thymus DNA [7] = assay: Binding affinity to calf thymus DNA assessed as increase in viscosity; type: nucleic-acid assay; settings: Bos taurus
Procedure, shortened: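 An Ostwald viscometer was held at 28 °C in phosphate buffer, with compound/DNA ratios of 0–0.36. Flow times were taken after 5 min of thermal equilibration. η = (t − t₀)/t₀, and data were plotted as (η/η₀)^1/3 versus binding ratio.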

Calf thymus DNA [8] = assay: Binding affinity to calf thymus DNA assessed as decrease in fluorescence intensity at 8 to 72 uM by fluorescence spectroscopy; type: nucleic-acid assay; settings: Bos taurus

In the case of `O=C(OCc1ccccc1)c1cc2c([nH]c3ccccc32)c(CCN[C@@H](Cc2ccc(O)cc2)C(=O)OCc2ccccc2)n1`, the inhibition in vivo at 8.9 µmol/kg (CCRF S-180 [1]) is reported as 31.7%, the IC50 (HepG2) is reported as greater than 100 µM and the IC50 (HeLa) is reported as 16.7 µM. For the same compound, the IC50 (K562) was 18.9 µM, the IC50 (Bel-7402) was 23.7 µM and the IC50 (B16) was 24.5 µM.
With `NC(=O)C[C@H](NCCc1nc(C(=O)OCc2ccccc2)cc2c1[nH]c1ccccc12)C(=O)OCc1ccccc1` the inhibition in vivo at 8.9 µmol/kg (CCRF S-180 [1]) was 14%, the IC50 (HepG2) was greater than 100 µM and the IC50 (HeLa) was 97.2 µM. It also gave an IC50 (K562) of 63.6 µM, an IC50 (Bel-7402) greater than 100 µM and an IC50 (B16) of 17.1 µM.
With `O=C(OCc1ccccc1)c1cc2c([nH]c3ccccc32)c(CCN[C@@H](Cc2c[nH]c3ccccc23)C(=O)OCc2ccccc2)n1` the inhibition in vivo at 8.9 µmol/kg (CCRF S-180 [1]) was 22.2%, the IC50 (HepG2) was 60 µM and the IC50 (HeLa) was 59.5 µM. It also gave an IC50 (K562) of 14.9 µM, an IC50 (Bel-7402) of 39 µM and an IC50 (B16) of 20.7 µM.
`O=C(C[C@H](NCCc1nc(C(=O)OCc2ccccc2)cc2c1[nH]c1ccccc12)C(=O)OCc1ccccc1)OCc1ccccc1` showed an inhibition in vivo at 8.9 µmol/kg (CCRF S-180 [1]) of 56.1%, an IC50 (HepG2) greater than 100 µM and an inhibition in vivo at 0.89 µmol/kg (CCRF S-180 [2]) of 40.6%. The Activity (CCRF S-180 [3]) was “Dose-dependent effect”, the IC50 (HeLa) was greater than 100 µM and the IC50 (K562) was greater than 100 µM. The inhibition in vivo at 89 µmol/kg (CCRF S-180 [4]) was 73.5%, the IC50 (Bel-7402) was 60.3 µM and the IC50 (B16) was 11.1 µM.
`CC(C)C[C@H](NCCc1nc(C(=O)OCc2ccccc2)cc2c1[nH]c1ccccc12)C(=O)OCc1ccccc1` was tested, and the inhibition in vivo at 8.9 µmol/kg (CCRF S-180 [1]) was 50.9%, the IC50 (HepG2) was 25.2 µM and the Tm (Calf thymus DNA [5]) was 13.8 °C. The IC50 (HeLa) was 22.5 µM, the Activity (Calf thymus DNA [6]) was 53% and the IC50 (K562) was 21.5 µM. For the same compound, the Activity (Calf thymus DNA [7]) was “Dose-dependent effect”, the IC50 (Bel-7402) was 43.5 µM and the Activity (Calf thymus DNA [8]) was “Active”. It also gave an IC50 (B16) of 50.2 µM.
`O=C(NCCCC[C@H](NCCc1nc(C(=O)OCc2ccccc2)cc2c1[nH]c1ccccc12)C(=O)OCc1ccccc1)OCc1ccccc1` gave an inhibition in vivo at 8.9 µmol/kg (CCRF S-180 [1]) of 28.9%, an IC50 (HepG2) of 36.3 µM and an IC50 (HeLa) of 33.9 µM. It also gave an IC50 (K562) of 15.4 µM, an IC50 (Bel-7402) of 14.9 µM and an IC50 (B16) of 49.4 µM.
`O=C(OCc1ccccc1)c1cc2c([nH]c3ccccc32)c(CCN2CCC[C@H]2C(=O)OCc2ccccc2)n1` was tested, and the inhibition in vivo at 8.9 µmol/kg (CCRF S-180 [1]) was 7.1%, the IC50 (HepG2) was 17.1 µM and the IC50 (HeLa) was 25.8 µM. It also gave an IC50 (K562) of 20.1 µM, an IC50 (Bel-7402) of 52.8 µM and an IC50 (B16) of 71.8 µM.
In the case of `O=C(OCc1ccccc1)c1cc2c([nH]c3ccccc32)c(CCN[C@@H](Cc2c[nH]cn2)C(=O)OCc2ccccc2)n1`, the inhibition in vivo at 8.9 µmol/kg (CCRF S-180 [1]) is reported as 35.4%, the IC50 (HepG2) is reported as greater than 100 µM and the inhibition in vivo at 0.89 µmol/kg (CCRF S-180 [2]) is reported as 6.3%. The Activity (CCRF S-180 [3]) was “Dose-dependent effect”, the IC50 (HeLa) was 63.6 µM and the IC50 (K562) was 14.4 µM. It also gave an inhibition in vivo at 89 µmol/kg (CCRF S-180 [4]) of 60.7%, an IC50 (Bel-7402) of 36.9 µM and an IC50 (B16) of 60 µM.
`CC(C)[C@H](NCCc1nc(C(=O)OCc2ccccc2)cc2c1[nH]c1ccccc12)C(=O)OCc1ccccc1` showed an inhibition in vivo at 8.9 µmol/kg (CCRF S-180 [1]) of 34%, an IC50 (HepG2) of 29.2 µM and an IC50 (HeLa) of 25.5 µM. The IC50 (K562) was 20.9 µM, the IC50 (Bel-7402) was 20.3 µM and the IC50 (B16) was 28.8 µM.
For `O=C(OCc1ccccc1)c1cc2c([nH]c3ccccc32)c(CCN[C@@H](CO)C(=O)OCc2ccccc2)n1`, the inhibition in vivo at 8.9 µmol/kg (CCRF S-180 [1]) was 36.7%, the IC50 (HepG2) was 19.9 µM and the IC50 (HeLa) was 20.3 µM. For the same compound, the IC50 (K562) was 19.7 µM, the IC50 (Bel-7402) was 54.6 µM and the IC50 (B16) was 60.3 µM.
`C[C@@H](O)[C@H](NCCc1nc(C(=O)OCc2ccccc2)cc2c1[nH]c1ccccc12)C(=O)OCc1ccccc1` gave an inhibition in vivo at 8.9 µmol/kg (CCRF S-180 [1]) of 34.8%, an IC50 (HepG2) of 26 µM and an IC50 (HeLa) of 15.2 µM. For the same compound, the IC50 (K562) was 38.3 µM, the IC50 (Bel-7402) was greater than 100 µM and the IC50 (B16) was 38.4 µM.
In the case of `O=C(CNCCc1nc(C(=O)OCc2ccccc2)cc2c1[nH]c1ccccc12)OCc1ccccc1`, the inhibition in vivo at 8.9 µmol/kg (CCRF S-180 [1]) is reported as 3.5%, the IC50 (HepG2) is reported as 50 µM and the IC50 (HeLa) is reported as 26.8 µM. For the same compound, the IC50 (K562) was 47.1 µM, the IC50 (Bel-7402) was 53.2 µM and the IC50 (B16) was 75.4 µM.
`C[C@H](NCCc1nc(C(=O)OCc2ccccc2)cc2c1[nH]c1ccccc12)C(=O)OCc1ccccc1` was tested, and the inhibition in vivo at 8.9 µmol/kg (CCRF S-180 [1]) was 22%, the IC50 (HepG2) was greater than 100 µM and the IC50 (HeLa) was 76.4 µM. For the same compound, the IC50 (K562) was 48.2 µM, the IC50 (Bel-7402) was 100 µM and the IC50 (B16) was 20.5 µM.
`O=C(CC[C@H](NCCc1nc(C(=O)OCc2ccccc2)cc2c1[nH]c1ccccc12)C(=O)OCc1ccccc1)OCc1ccccc1` was tested, and the inhibition in vivo at 8.9 µmol/kg (CCRF S-180 [1]) was 29.4%, the IC50 (HepG2) was 63.1 µM and the IC50 (HeLa) was 54.9 µM. For the same compound, the IC50 (K562) was 18.5 µM, the IC50 (Bel-7402) was greater than 100 µM and the IC50 (B16) was 66.4 µM.
In the case of `CSCC[C@H](NCCc1nc(C(=O)OCc2ccccc2)cc2c1[nH]c1ccccc12)C(=O)OCc1ccccc1`, the inhibition in vivo at 8.9 µmol/kg (CCRF S-180 [1]) is reported as 15.3%, the IC50 (HepG2) is reported as 18.7 µM and the IC50 (HeLa) is reported as 28.8 µM. The IC50 (K562) was 13.5 µM, the IC50 (Bel-7402) was 25.8 µM and the IC50 (B16) was 61.1 µM.
`Nc1ccn([C@@H]2O[C@H](CO)[C@@H](O)[C@@H]2O)c(=O)n1` [CYTARABINE] showed an inhibition in vivo at 8.9 µmol/kg (CCRF S-180 [1]) of 24.3%, an IC50 (HepG2) of 0.2 µM and an inhibition in vivo at 0.89 µmol/kg (CCRF S-180 [2]) of 6.8%. It also gave an IC50 (K562) of 33.5 µM, an inhibition in vivo at 89 µmol/kg (CCRF S-180 [4]) of 54.8% and an IC50 (Bel-7402) of 34.2 µM.
Compound `CC[C@H](C)[C@H](NCCc1nc(C(=O)OCc2ccccc2)cc2c1[nH]c1ccccc12)C(=O)OCc1ccccc1` has an inhibition in vivo at 8.9 µmol/kg (CCRF S-180 [1]) of 33.9%, an IC50 (HepG2) greater than 100 µM and an IC50 (HeLa) greater than 100 µM. The IC50 (K562) was greater than 100 µM, the IC50 (Bel-7402) was greater than 100 µM and the IC50 (B16) was 19.2 µM.
`NC(=O)CC[C@H](NCCc1nc(C(=O)OCc2ccccc2)cc2c1[nH]c1ccccc12)C(=O)OCc1ccccc1` was tested, and the inhibition in vivo at 8.9 µmol/kg (CCRF S-180 [1]) was -5.3%, the IC50 (HepG2) was 35.9 µM and the IC50 (HeLa) was 71 µM. The IC50 (K562) was greater than 100 µM, the IC50 (Bel-7402) was 81.3 µM and the IC50 (B16) was 42.5 µM.
`O=C(OCc1ccccc1)c1cc2c([nH]c3ccccc32)c(CCN[C@@H](Cc2ccccc2)C(=O)OCc2ccccc2)n1` was tested, and the inhibition in vivo at 8.9 µmol/kg (CCRF S-180 [1]) was 6.6%, the IC50 (HepG2) was greater than 100 µM and the IC50 (HeLa) was greater than 100 µM. It also gave an IC50 (K562) greater than 100 µM, an IC50 (Bel-7402) greater than 100 µM and an IC50 (B16) of 28.1 µM.
